# According to ChEMBL document CHEMBL4052700, “Synthesis and biological evaluation of JL-A7 derivatives as potent ABCB1 inhibitors” (Bioorg Med Chem, 2017):
# pIC50: −log10 of the molar value. Counter-ions that a name gives are not always drawn.
# Experiments:
# Type in all cases: cell-based
# [1] = target: T1, ATP-dependent translocase ABCB1 (Homo sapiens, UniProt P08183); assay: Inhibition of ABCB1 in human K562/A02 cells assessed as potentiation of adriamycin-induced cytotoxicity by measuring reduction in ADR IC50 at 5 uM measured after 48 hrs by MTT assay relative to ADR alone
# T1 sequence (P08183 whole entry): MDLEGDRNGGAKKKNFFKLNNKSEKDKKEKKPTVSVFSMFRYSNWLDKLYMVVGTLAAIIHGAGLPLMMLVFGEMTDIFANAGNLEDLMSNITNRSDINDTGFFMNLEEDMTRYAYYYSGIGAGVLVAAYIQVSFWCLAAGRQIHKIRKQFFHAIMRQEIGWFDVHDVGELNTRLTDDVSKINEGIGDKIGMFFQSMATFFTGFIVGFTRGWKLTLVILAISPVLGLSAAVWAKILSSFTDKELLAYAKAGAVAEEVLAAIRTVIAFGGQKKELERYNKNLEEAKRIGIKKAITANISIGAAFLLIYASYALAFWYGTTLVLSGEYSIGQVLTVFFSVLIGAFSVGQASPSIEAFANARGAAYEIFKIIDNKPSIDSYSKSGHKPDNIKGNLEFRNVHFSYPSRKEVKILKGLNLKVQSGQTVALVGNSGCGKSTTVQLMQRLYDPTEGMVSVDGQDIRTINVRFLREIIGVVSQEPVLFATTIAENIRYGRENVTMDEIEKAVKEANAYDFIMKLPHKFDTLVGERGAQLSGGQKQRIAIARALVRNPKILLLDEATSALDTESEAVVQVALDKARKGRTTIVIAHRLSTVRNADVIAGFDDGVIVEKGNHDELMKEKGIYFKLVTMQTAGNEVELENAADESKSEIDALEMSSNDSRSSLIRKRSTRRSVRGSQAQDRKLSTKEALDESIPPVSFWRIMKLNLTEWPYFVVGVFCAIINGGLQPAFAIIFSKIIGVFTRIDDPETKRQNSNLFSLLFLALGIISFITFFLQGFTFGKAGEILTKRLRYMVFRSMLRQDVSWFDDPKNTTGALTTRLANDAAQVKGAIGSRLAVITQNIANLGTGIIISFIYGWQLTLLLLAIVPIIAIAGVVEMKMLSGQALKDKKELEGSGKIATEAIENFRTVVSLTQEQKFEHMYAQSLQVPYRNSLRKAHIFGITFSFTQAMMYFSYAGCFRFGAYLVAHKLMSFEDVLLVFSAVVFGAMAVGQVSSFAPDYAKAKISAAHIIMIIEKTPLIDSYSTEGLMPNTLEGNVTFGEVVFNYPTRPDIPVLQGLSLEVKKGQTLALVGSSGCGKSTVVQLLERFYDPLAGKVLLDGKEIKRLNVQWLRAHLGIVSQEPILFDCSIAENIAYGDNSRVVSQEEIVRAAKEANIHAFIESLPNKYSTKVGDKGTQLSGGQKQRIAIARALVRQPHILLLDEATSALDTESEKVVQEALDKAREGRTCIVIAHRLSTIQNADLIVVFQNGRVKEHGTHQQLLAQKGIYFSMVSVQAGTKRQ
# Outline: (§1)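 K562/A02 cells in RPMI 1640 with 10% FBS, 1×10^4/well, grown 24 h. Graded ADM was given with the modulator (0.025–5.0 µM), 48 h at 37 °C, 5% CO2. MTT 4 h, A570. ADM IC50 came from dose–response curves. RF = ADM IC50 without modulator / IC50 with modulator. Triplicates, three independent runs, mean ± SD.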
# K562/A02 = assay: Cytotoxicity against human K562/A02 cells after 48 hrs by MTT assay; conditions: K562/A02, 48 h
# Outline: (§2)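 K562 (parental) and K562/A02 (ADM-resistant, ABCB1-overexpressing) cells, 1×10^4/well, grown 24 h. A graded dose of compound in medium was added, then 48 h at 37 °C under 5% CO2. MTT was added for 4 h at 37 °C and absorbance read at 570 nm. IC50 was taken from dose–response curves.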
# K562 = assay: Cytotoxicity against human K562 cells after 48 hrs by MTT assay; conditions: K562, 48 h; outline: as §2
# [2] = target: T1, ATP-dependent translocase ABCB1; assay: Inhibition of ABCB1 in human K562/A02 cells assessed as potentiation of adriamycin-induced cytotoxicity by measuring reduction in ADR IC50 measured after 48 hrs by MTT assay relative to ADR alone; outline: as §1
# [3] = target: T1, ATP-dependent translocase ABCB1; assay: Inhibition of ABCB1 in human K562/A02 cells assessed as potentiation of adriamycin-induced cytotoxicity by measuring ADR IC50 treated for 48 hrs followed by compound washout measured after 6 hrs by MTT assay relative to ADR alone
# Outline: (§3)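 Duration of reversal in K562/A02 cells. After modulator exposure, cells were tested without washout or after modulator removal followed by 0, 6, 12 or 24 h in drug-free medium. ADM IC50 was then found by MTT. RF = IC50 without modulator / IC50 with modulator. Two to three experiments, mean ± SD.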
# [4] = target: T1, ATP-dependent translocase ABCB1; assay: Inhibition of ABCB1 in human K562/A02 cells assessed as potentiation of adriamycin-induced cytotoxicity by measuring ADR IC50 treated for 48 hrs followed by compound washout measured immediately by MTT assay relative to ADR alone; outline: as §3
# [5] = target: T1, ATP-dependent translocase ABCB1; assay: Inhibition of ABCB1 in human K562/A02 cells assessed as potentiation of adriamycin-induced cytotoxicity by measuring ADR IC50 treated for 48 hrs followed by compound washout measured after 24 hrs by MTT assay relative to ADR alone; outline: as §3
# [6] = target: T1, ATP-dependent translocase ABCB1; assay: Inhibition of ABCB1 in human K562/A02 cells assessed as potentiation of adriamycin-induced cytotoxicity by measuring ADR IC50 treated for 48 hrs followed by compound washout measured after 12 hrs by MTT assay relative to ADR alone; outline: as §3
# [7] = target: T1, ATP-dependent translocase ABCB1; assay: Inhibition of ABCB1 in human K562/A02 cells assessed as increase in adriamycin accumulation pretreated for 60 mins followed by ADR addition after 90 mins by fluorescence spectrophotometric method; conditions: 1.5 h
# Outline: (§4)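 ADM was then added at 20 µM for 90 min. Cells were washed three times with PBS at 4 °C. Retained intracellular ADM mean fluorescence intensity was read by fluorescence spectrophotometer. Three independent experiments, mean ± SD.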
# [8] = target: T1, ATP-dependent translocase ABCB1; assay: Potency index, ratio of compound effect to verapamil effect for inhibition of ABCB1 in human K562/A02 cells assessed as increase in adriamycin accumulation at 5 uM; outline: as §4
# [9] = target: T1, ATP-dependent translocase ABCB1; assay: Inhibition of ABCB1 in human K562/A02 cells assessed as potentiation of adriamycin-induced cytotoxicity measured after 48 hrs by MTT assay; outline: as §1
# [10] = target: T1, ATP-dependent translocase ABCB1; assay: Inhibition of ABCB1 in human K562/A02 cells assessed as potentiation of adriamycin-induced cytotoxicity by measuring reduction in ADR IC50 at 2.5 uM measured after 48 hrs by MTT assay relative to ADR alone; outline: as §1
# [11] = target: T1, ATP-dependent translocase ABCB1; assay: Inhibition of ABCB1 in human K562/A02 cells assessed as potentiation of adriamycin-induced cytotoxicity by measuring reduction in ADR IC50 at 0.1 uM measured after 48 hrs by MTT assay relative to ADR alone; outline: as §1
# [12] = target: T1, ATP-dependent translocase ABCB1; assay: Inhibition of ABCB1 in human K562/A02 cells assessed as potentiation of adriamycin-induced cytotoxicity by measuring reduction in ADR IC50 at 5 uM measured after 48 hrs by MTT assay relative to verapamil
# [13] = target: T1, ATP-dependent translocase ABCB1; assay: Inhibition of ABCB1 in human K562/A02 cells assessed as increase in doxorubicin accumulation after 90 mins by rhodamine123 staining based flow cytometric analysis; conditions: 1.5 h
# [14] = target: T1, ATP-dependent translocase ABCB1; assay: Inhibition of ABCB1 in human K562/A02 cells assessed as potentiation of adriamycin-induced cytotoxicity by measuring reduction in ADR IC50 at 1 uM measured after 48 hrs by MTT assay relative to ADR alone; outline: as §1
# [15] = target: T1, ATP-dependent translocase ABCB1; assay: Inhibition of ABCB1 in human K562/A02 cells assessed as potentiation of adriamycin-induced cytotoxicity by measuring reduction in ADR IC50 at 0.025 uM measured after 48 hrs by MTT assay relative to ADR alone; outline: as §1
# [16] = target: T1, ATP-dependent translocase ABCB1; assay: Inhibition of ABCB1 in human K562/A02 cells assessed as potentiation of adriamycin-induced cytotoxicity by measuring reduction in ADR IC50 at 0.25 uM measured after 48 hrs by MTT assay relative to ADR alone; outline: as §1
# [17] = target: T1, ATP-dependent translocase ABCB1; assay: Inhibition of ABCB1 in human K562/A02 cells assessed as potentiation of adriamycin-induced cytotoxicity by measuring reduction in ADR IC50 at 5 uM measured after 48 hrs by MTT assay relative to JL-A7
# [18] = target: T1, ATP-dependent translocase ABCB1; assay: Inhibition of ABCB1 in human K562/A02 cells assessed as potentiation of adriamycin-induced cytotoxicity by measuring reduction in ADR IC50 at 0.05 uM measured after 48 hrs by MTT assay relative to ADR alone; outline: as §1
# [19] = target: T1, ATP-dependent translocase ABCB1; assay: Inhibition of ABCB1 in human K562/A02 cells assessed as increase in adriamycin accumulation at 0.5 to 2.5 uM pretreated for 60 mins followed by ADR addition after 90 mins by fluorescence spectrophotometric method; conditions: 1.5 h; outline: as §4
# [20] = target: T1, ATP-dependent translocase ABCB1; assay: Inhibition of ABCB1 in human K562/A02 cells assessed as potentiation of adriamycin-induced cytotoxicity by measuring reduction in ADR IC50 at 0.5 uM measured after 48 hrs by MTT assay relative to ADR alone; outline: as §1
# [21] = target: T1, ATP-dependent translocase ABCB1; assay: Inhibition of ABCB1 in human K562/A02 cells assessed as potentiation of adriamycin-induced cytotoxicity by measuring reduction in ADR IC50 at 5 uM measured after 48 hrs by MTT assay relative to tariquidar
# [22] = target: T1, ATP-dependent translocase ABCB1; assay: Inhibition of ABCB1 in human K562/A02 cells assessed as rhodamine123 efflux after 90 mins by flow cytometric analysis (reference value: 0.0231 +/- 0.0058 /s); conditions: 1.5 h
smiles,measurement,setting,value
COc1cc2c(cc1OC)CN(CCn1cc(COc3ccccc3NC(=O)c3ccc(C(C)(C)C)cc3)nn1)CC2,fold change (FC),[1],28.2
same,pIC50,K562/A02,< 4.00
same,pIC50,K562,< 4.00
COc1cc2c(cc1OC)CN(CCc1ccc(NC(=O)c3cc(OC)c(OC)cc3NC(=O)c3cnc4ccccc4c3)cc1)CC2,fold change (FC),[2],31.98
same,fold change (FC),[1],49.1
same,fold change (FC),[3],10.37
same,fold change (FC),[4],16.86
same,pIC50,K562/A02,4.57
same,pIC50,K562,4.50
same,fold change (FC),[5],3.55
same,fold change (FC),[6],6.1
COc1cc2c(cc1OC)CN(CCn1cc(COc3ccccc3C(=O)Nc3cccc([N+](=O)[O-])c3)nn1)CC2,fold change (FC),[1],3.5
same,pIC50,K562/A02,< 4.00
same,pIC50,K562,< 4.00
CCCCc1ccc(NC(=O)c2ccccc2OCc2cn(CCN3CCc4cc(OC)c(OC)cc4C3)nn2)cc1,fold change (FC),[1],15.5
same,pIC50,K562/A02,< 4.00
same,pIC50,K562,< 4.00
COc1ccc(NC(=O)c2ccccc2OCc2cn(CCN3CCc4cc(OC)c(OC)cc4C3)nn2)cc1OC,fold change (FC),[1],12.4
same,pIC50,K562/A02,< 4.00
same,pIC50,K562,< 4.00
COc1cccc(NC(=O)c2ccccc2OCc2cn(CCN3CCc4cc(OC)c(OC)cc4C3)nn2)c1,fold change (FC),[1],5.6 to 11.1
same,pIC50,K562/A02,< 4.00
same,pIC50,K562,< 4.00
COc1cc2c(cc1OC)CN(CCn1cc(COc3ccccc3C(=O)Nc3cccc(Cl)c3)nn1)CC2,fold change (FC),[1],4.3
same,pIC50,K562/A02,< 4.00
same,pIC50,K562,4.06
COc1cc2c(cc1OC)CN(CCn1cc(COc3ccccc3C(=O)Nc3ccc(C)cc3)nn1)CC2,fold change (FC),[1],12.6
same,pIC50,K562/A02,< 4.00
same,pIC50,K562,< 4.00
COc1cc2c(cc1OC)CN(CCn1cc(COc3ccccc3C(=O)Nc3cccc(C)c3)nn1)CC2,fold change (FC),[1],8
same,pIC50,K562/A02,< 4.00
same,pIC50,K562,< 4.00
COc1cc2c(cc1OC)CN(CCn1cc(COc3ccccc3C(=O)Nc3ccc(OC(F)(F)F)cc3)nn1)CC2,fold change (FC),[1],21.4
same,pIC50,K562/A02,< 4.00
same,pIC50,K562,< 4.00
COc1cc2c(cc1OC)CN(CCn1cc(COc3ccccc3C(=O)Nc3ccccc3[N+](=O)[O-])nn1)CC2,fold change (FC),[1],3.6
same,pIC50,K562/A02,< 4.00
same,pIC50,K562,< 4.00
COc1cc2c(cc1OC)CN(CCn1cc(COc3ccccc3C(=O)Nc3ccccc3)nn1)CC2,fold change (FC),[1],3.8
same,pIC50,K562/A02,< 4.00
same,pIC50,K562,< 4.00
COc1cc2c(cc1OC)CN(CCn1cc(COc3ccccc3C(=O)Nc3ccc([N+](=O)[O-])cc3)nn1)CC2,fold change (FC),[1],4.6
same,pIC50,K562/A02,< 4.00
same,pIC50,K562,< 4.00
COc1cc2c(cc1OC)CN(CCn1cc(COc3ccccc3C(=O)Nc3ccc(Cl)cc3)nn1)CC2,fold change (FC),[1],14
same,pIC50,K562/A02,< 4.00
same,pIC50,K562,< 4.00
COc1cc2c(cc1OC)CN(CCn1cc(COc3ccccc3C(=O)Nc3ccc(C(C)(C)C)cc3)nn1)CC2,inhibition (INH),[7],Dose-dependent effect
same,Ratio,[8],1.4
same,fold change (FC),[2],40.34
same,inhibition (INH),[9],Dose-dependent effect
same,fold change (FC),[10],13.5
same,fold change (FC),[1],33.5
same,fold change (FC),[11],1.6
same,fold change (FC),[12],<= 31.4
same,fold change (FC),[3],8.16
same,inhibition (INH),[13],Dose-dependent effect
same,fold change (FC),[4],11.83
same,fold change (FC),[14],7.5
same,pIC50,K562/A02,< 4.00
same,fold change (FC),[15],1.4
same,pIC50,K562,< 4.00
same,fold change (FC),[5],2.96
same,fold change (FC),[16],2.4
same,fold change (FC),[6],4.93
same,fold change (FC),[17],<= 31.4
same,fold change (FC),[18],1.4
same,inhibition (INH),[19],Active
same,fold change (FC),[20],3.9
same,fold change (FC),[21],<= 31.4
same,K,[22],0.0067 s⁻¹
COc1cc2c(cc1OC)CN(CCn1cc(COc3ccccc3C(=O)Nc3ccccc3C)nn1)CC2,fold change (FC),[1],4.4
same,pIC50,K562/A02,< 4.00
same,pIC50,K562,< 4.00
COc1ccc(NC(=O)c2ccccc2OCc2cn(CCN3CCc4cc(OC)c(OC)cc4C3)nn2)cc1,fold change (FC),[1],11.6
same,pIC50,K562/A02,< 4.00
same,pIC50,K562,4.10
COc1cc2c(cc1OC)CN(CCn1cc(COc3ccccc3C(=O)Nc3cc(OC)c(OC)c(OC)c3)nn1)CC2,fold change (FC),[1],3
same,pIC50,K562/A02,< 4.00
same,pIC50,K562,< 4.00
COc1cc2c(cc1OC)CN(CCn1cc(COc3ccccc3C(=O)Nc3ccc(F)cc3)nn1)CC2,fold change (FC),[1],11.7
same,pIC50,K562/A02,< 4.00
same,pIC50,K562,< 4.00
COc1ccc(CCN(C)CCCC(C#N)(c2ccc(OC)c(OC)c2)C(C)C)cc1OC (stereo not drawn),inhibition (INH),[13],Dose-dependent effect
same,inhibition (INH),[19],Active
COc1cccc2c1C(=O)c1c(O)c3c(c(O)c1C2=O)C[C@@](O)(C(=O)CO)C[C@@H]3O[C@H]1C[C@H](N)[C@H](O)[C@H](C)O1 [DOXORUBICIN HYDROCHLORIDE],fold change (FC),[1],1
same,pIC50,K562/A02,4.01
same,pIC50,K562,5.37
